Measured values: ChEMBL document CHEMBL1944570, “Discovery of 4''-ether linked azithromycin-quinolone hybrid series: influence of the central linker on the antibacterial activity” (ACS Med Chem Lett, 2011)
Converted amounts (≈) assume the structure as drawn.

Legend:
Assay type in all cases: functional
[1] = test system: Moraxella catarrhalis; experiment: Antibacterial activity against Moraxella catarrhalis by agar microdilution method
Summary of the method: (§1)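 Agar microdilution MIC per NCCLS standards against strains from the Pliva Research Institute culture collection; values in µg/mL. Panel included erythromycin-susceptible strains and strains with inducible or constitutive MLS resistance.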

[2] = test system: Streptococcus pyogenes; experiment: Antibacterial activity against efflux mediated macrolide resistant Streptococcus pyogenes by agar microdilution method
Summary of the method: (§2)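 MIC by agar microdilution following NCCLS standards; strains drawn from the PLIVA Research Institute culture collection. MIC reported in μg/mL.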

[3] = test system: Staphylococcus aureus; experiment: Antibacterial activity against erythromycin-susceptible Staphylococcus aureus by agar microdilution method; summary of the method: as §1
[4] = test system: Staphylococcus aureus; experiment: Antibacterial activity against ciprofloxacin-resistant Staphylococcus aureus by agar microdilution method; summary of the method: as §2
[5] = test system: Streptococcus pneumoniae; experiment: Antibacterial activity against constitutive MLS resistant Streptococcus pneumoniae by agar microdilution method; summary of the method: as §2
[6] = test system: Haemophilus influenzae; experiment: Antibacterial activity against Haemophilus influenzae B0529 by agar microdilution method; summary of the method: as §1
[7] = test system: Streptococcus pneumoniae; experiment: Antibacterial activity against erythromycin-susceptible Streptococcus pneumoniae by agar microdilution method; summary of the method: as §2
[8] = test system: Staphylococcus aureus; experiment: Antibacterial activity against efflux mediated macrolide resistant Staphylococcus aureus by agar microdilution method; summary of the method: as §2
[9] = test system: Streptococcus pyogenes; experiment: Antibacterial activity against constitutive MLS resistant Streptococcus pyogenes by agar microdilution method; summary of the method: as §2
[10] = test system: Streptococcus pyogenes; experiment: Antibacterial activity against Streptococcus pyogenes with inducible resistance to MLS by agar microdilution method; summary of the method: as §2
[11] = test system: Streptococcus pneumoniae; experiment: Antibacterial activity against efflux mediated macrolide resistant Streptococcus pneumoniae by agar microdilution method; summary of the method: as §2
[12] = test system: Streptococcus pyogenes; experiment: Antibacterial activity against erythromycin-susceptible Streptococcus pyogenes by agar microdilution method; summary of the method: as §2
[13] = test system: Staphylococcus aureus; experiment: Antibacterial activity against constitutive MLS resistant Staphylococcus aureus by agar microdilution method; summary of the method: as §2
[14] = test system: Staphylococcus aureus; experiment: Antibacterial activity against Staphylococcus aureus with inducible resistance to MLS by agar microdilution method; summary of the method: as §2

SMILES	MIC [1] [µg/mL]	MIC [2] [µg/mL]	MIC [3] [µg/mL]	MIC [4] [µg/mL]	MIC [5] [µg/mL]	MIC [6] [µg/mL]	MIC [7] [µg/mL]	MIC [8] [µg/mL]	MIC [9] [µg/mL]	MIC [10] [µg/mL]	MIC [11] [µg/mL]	MIC [12] [µg/mL]	MIC [13] [µg/mL]	MIC [14] [µg/mL]
CC[C@H]1OC(=O)[C@H](C)[C@@H](O[C@H]2C[C@@](C)(OC)[C@@H](OCCCC(=O)NCCNc3cc4c(=O)c(C(=O)O)cn(C5CC5)c4cc3Cl)[C@H](C)O2)[C@H](C)[C@@H](O[C@@H]2O[C@H](C)C[C@H](N(C)C)[C@H]2O)[C@](C)(O)C[C@@H](C)CN(C)[C@H](C)[C@@H](O)[C@]1(C)O	4 (≈ 3.51 µM)	2 (≈ 1.76 µM)	4 (≈ 3.51 µM)	≥ 64	0.5 (≈ 0.439 µM)	8 (≈ 7.02 µM)	0.5 (≈ 0.439 µM)	4 (≈ 3.51 µM)	2 (≈ 1.76 µM)	0.25 (≈ 0.22 µM)	≤ 0.125	≤ 0.125	64 (≈ 56.2 µM)	32 (≈ 28.1 µM)
CC[C@H]1OC(=O)[C@H](C)C(=O)[C@H](C)[C@@H](O[C@@H]2O[C@H](C)C[C@H](N(C)C)[C@H]2O)[C@](C)(OCC=Cc2cnc3ccccc3c2)C[C@@H](C)C(=O)[C@H](C)[C@H]2NC(=O)O[C@@]21C [CETHROMYCIN]	≤ 0.125	–	≤ 0.125	≥ 64	–	1 (≈ 1.31 µM)	≤ 0.125	0.25 (≈ 0.326 µM)	1 (≈ 1.31 µM)	–	–	≤ 0.125	> 64	0.25 (≈ 0.326 µM)
CC[C@H]1OC(=O)[C@H](C)[C@@H](O[C@H]2C[C@@](C)(OC)[C@@H](OCCN3CCN(c4ccc5c(c4)c(=O)c(C(=O)O)cn5CC)CC3)[C@H](C)O2)[C@H](C)[C@@H](O[C@@H]2O[C@H](C)C[C@H](N(C)C)[C@H]2O)[C@](C)(O)C[C@@H](C)CN(C)[C@H](C)[C@@H](O)[C@]1(C)O	4 (≈ 3.72 µM)	0.5 (≈ 0.465 µM)	2 (≈ 1.86 µM)	≥ 64	64 (≈ 59.5 µM)	8 (≈ 7.43 µM)	≤ 0.125	4 (≈ 3.72 µM)	64 (≈ 59.5 µM)	0.25 (≈ 0.232 µM)	–	≤ 0.125	64 (≈ 59.5 µM)	64 (≈ 59.5 µM)
CC[C@H]1OC(=O)[C@H](C)[C@@H](O[C@H]2C[C@@](C)(OC)[C@@H](OCCNCCOCCNc3cc4c(cc3F)c(=O)c(C(=O)O)cn4C3CC3)[C@H](C)O2)[C@H](C)[C@@H](O[C@@H]2O[C@H](C)C[C@H](N(C)C)[C@H]2O)[C@](C)(O)C[C@@H](C)CN(C)[C@H](C)[C@H]2OC(=O)O[C@@]21C	0.5 (≈ 0.435 µM)	4 (≈ 3.48 µM)	8 (≈ 6.95 µM)	≥ 64	16 (≈ 13.9 µM)	4 (≈ 3.48 µM)	≤ 0.125	64 (≈ 55.6 µM)	32 (≈ 27.8 µM)	1 (≈ 0.869 µM)	–	≤ 0.125	> 64	64 (≈ 55.6 µM)
CC[C@H]1OC(=O)[C@H](C)[C@@H](O[C@H]2C[C@@](C)(OC)[C@@H](OCCNCCOCCOCCNc3cc4c(=O)c(C(=O)O)cn(C5CC5)c4cc3Cl)[C@H](C)O2)[C@H](C)[C@@H](O[C@@H]2O[C@H](C)C[C@H](N(C)C)[C@H]2O)[C@](C)(O)C[C@@H](C)CN(C)[C@H](C)[C@H]2OC(=O)O[C@@]21C	0.5 (≈ 0.413 µM)	0.5 (≈ 0.413 µM)	2 (≈ 1.65 µM)	≥ 64	64 (≈ 52.9 µM)	1 (≈ 0.826 µM)	≤ 0.125	2 (≈ 1.65 µM)	1 (≈ 0.826 µM)	–	–	≤ 0.125	32 (≈ 26.4 µM)	64 (≈ 52.9 µM)
CC[C@H]1OC(=O)[C@H](C)[C@@H](O[C@H]2C[C@@](C)(OC)[C@@H](OCCNCCOCCNc3cc4c(cc3F)c(=O)c(C(=O)O)cn4C3CC3)[C@H](C)O2)[C@H](C)[C@@H](O[C@@H]2O[C@H](C)C[C@H](N(C)C)[C@H]2O)[C@](C)(O)C[C@@H](C)CN(C)[C@H](C)[C@@H](O)[C@]1(C)O	8 (≈ 7.11 µM)	1 (≈ 0.889 µM)	8 (≈ 7.11 µM)	≥ 64	2 (≈ 1.78 µM)	8 (≈ 7.11 µM)	≤ 0.125	8 (≈ 7.11 µM)	2 (≈ 1.78 µM)	–	–	≤ 0.125	> 64	64 (≈ 56.9 µM)
CC[C@H]1OC(=O)[C@H](C)[C@@H](O[C@H]2C[C@@](C)(OC)[C@@H](OCCN3CCN(c4ccc5c(c4)c(=O)c(C(=O)O)cn5CC)CC3)[C@H](C)O2)[C@H](C)[C@@H](O[C@@H]2O[C@H](C)C[C@H](N(C)C)[C@H]2O)[C@](C)(O)C[C@@H](C)CN(C)[C@H](C)[C@H]2OC(=O)O[C@@]21C	4 (≈ 3.63 µM)	4 (≈ 3.63 µM)	1 (≈ 0.907 µM)	≥ 64	32 (≈ 29 µM)	2 (≈ 1.81 µM)	≤ 0.125	2 (≈ 1.81 µM)	32 (≈ 29 µM)	4 (≈ 3.63 µM)	–	0.25 (≈ 0.227 µM)	32 (≈ 29 µM)	16 (≈ 14.5 µM)
